Measurements published in ChEMBL document CHEMBL3576792, “Enhancement of antibiotic activity against multidrug-resistant bacteria by the efflux pump inhibitor 3,4-dibromopyrrole-2,5-dione isolated from a Pseudoalteromonas sp” (J Nat Prod, 2015).
In brackets after ≈: the same amount, converted by molar mass. Activity calls are given as the source filed them. No cut-off for these calls is given here.

What was measured:
[1] = tested on: Escherichia coli; assay: Potentiation of kanamycin-induced antibacterial activity Escherichia coli transformed with plasmid carrying MG1655 deltaBC/pABM assessed as kanamycin MIC by p-iodonitrotetrazolium chloride colorimetric assay; format: functional
How it was run: (§1)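 Checkerboard microdilution in Mueller-Hinton broth: two-fold dilutions of antibiotic crossed with dilutions of test compound above, at and below their MICs. Growth was read by INT colorimetric assay, with MIC as the lowest concentration showing no visible growth. FICs and FIC index were derived from these MICs. ΔBC/pABM and ΔBC/pXYM strains were grown with 100 μg/mL ampicillin and 1 mM IPTG.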

[2] = tested on: Escherichia coli; assay: Potentiation of ciprofloxacin-induced antibacterial activity Escherichia coli transformed with plasmid carrying MG1655 deltaBC/pXYM by p-iodonitrotetrazolium chloride colorimetric assay; format: functional
[3] = tested on: Escherichia coli; assay: Potentiation of kanamycin-induced antibacterial activity Escherichia coli transformed with plasmid carrying MG1655 deltaBC/pXYM by p-iodonitrotetrazolium chloride colorimetric assay; format: functional
[4] = tested on: Escherichia coli; assay: Potentiation of kanamycin-induced antibacterial activity Escherichia coli AG102 overexpressing AcrAB-TolC assessed as kanamycin MIC by p-iodonitrotetrazolium chloride colorimetric assay; format: functional; how it was run: as §1
[5] = tested on: Escherichia coli; assay: Potentiation of tetracycline-induced antibacterial activity Escherichia coli AG102 overexpressing AcrAB-TolC assessed as tetracycline MIC by p-iodonitrotetrazolium chloride colorimetric assay; format: functional; how it was run: as §1
[6] = tested on: Escherichia coli; assay: Potentiation of ciprofloxacin-induced antibacterial activity Escherichia coli AG102 overexpressing AcrAB-TolC by p-iodonitrotetrazolium chloride colorimetric assay; format: functional
[7] = tested on: Escherichia coli; assay: Potentiation of oxacillin-induced antibacterial activity Escherichia coli transformed with plasmid carrying MG1655 deltaBC/pXYM assessed as oxacillin MIC by p-iodonitrotetrazolium chloride colorimetric assay; format: functional; how it was run: as §1
[8] = tested on: Escherichia coli; assay: Potentiation of chloramphenicol-induced antibacterial activity Escherichia coli transformed with plasmid carrying MG1655 deltaBC/pXYM by p-iodonitrotetrazolium chloride colorimetric assay; format: functional
[9] = tested on: Escherichia coli; assay: Effect on intracellular H33342 accumulation in Escherichia coli AG100A delta acrAB mutant at 1 ug/ml after 60 mins by accumulation assay; format: functional
How it was run: (§2)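 Cells grown in Luria broth at 37 °C, 200 rpm to OD600 1.0, then washed twice in PBS and diluted in glucose-free PBS to OD600 0.3. H33342 was used at 2.5 μM with 22 mM glucose at 37 °C and allowed to accumulate for ~30 min. Compound was then added and fluorescence (Ex 350/Em 460 nm) followed for 60 min. Values are the mean RFU of the final 4 min, after media-plus-compound background was subtracted. Run in duplicate, n = 8.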

[10] = tested on: Escherichia coli; assay: Potentiation of kanamycin-induced antibacterial activity Escherichia coli transformed with plasmid carrying MG1655 deltaBC/pXYM assessed as kanamycin MIC by p-iodonitrotetrazolium chloride colorimetric assay; format: functional; how it was run: as §1
[11] = tested on: Escherichia coli; assay: Potentiation of erythromycin-induced antibacterial activity Escherichia coli transformed with plasmid carrying MG1655 deltaBC/pABM assessed as erythromycin MIC by p-iodonitrotetrazolium chloride colorimetric assay; format: functional; how it was run: as §1
[12] = tested on: Escherichia coli; assay: Potentiation of chloramphenicol-induced antibacterial activity Escherichia coli transformed with plasmid carrying MG1655 deltaBC/pABM assessed as chloramphenicol MIC by p-iodonitrotetrazolium chloride colorimetric assay; format: functional; how it was run: as §1
[13] = tested on: Escherichia coli; assay: Potentiation of tetracycline-induced antibacterial activity Escherichia coli transformed with plasmid carrying MG1655 deltaBC/pXYM assessed as tetracycline MIC by p-iodonitrotetrazolium chloride colorimetric assay; format: functional; how it was run: as §1
[14] = tested on: Escherichia coli; assay: Potentiation of kanamycin-induced antibacterial activity Escherichia coli AG102 overexpressing AcrAB-TolC by p-iodonitrotetrazolium chloride colorimetric assay; format: functional
[15] = tested on: Escherichia coli; assay: Potentiation of ciprofloxacin-induced antibacterial activity Escherichia coli AG102 overexpressing AcrAB-TolC assessed as ciprofloxacin MIC by p-iodonitrotetrazolium chloride colorimetric assay; format: functional; how it was run: as §1
[16] = tested on: Escherichia coli; assay: Potentiation of levofloxacin-induced antibacterial activity Escherichia coli transformed with plasmid carrying MG1655 deltaBC/pXYM MIC by p-iodonitrotetrazolium chloride colorimetric assay; format: functional
[17] = tested on: Escherichia coli; assay: Potentiation of erythromycin-induced antibacterial activity Escherichia coli transformed with plasmid carrying MG1655 deltaBC/pABM by p-iodonitrotetrazolium chloride colorimetric assay; format: functional
[18] = tested on: Escherichia coli; assay: Potentiation of ciprofloxacin-induced antibacterial activity Escherichia coli transformed with plasmid carrying MG1655 deltaBC/pXYM assessed as ciprofloxacin MIC by p-iodonitrotetrazolium chloride colorimetric assay; format: functional; how it was run: as §1
[19] = tested on: Escherichia coli; assay: Potentiation of erythromycin-induced antibacterial activity Escherichia coli transformed with plasmid carrying MG1655 deltaBC/pXYM assessed as erythromycin MIC by p-iodonitrotetrazolium chloride colorimetric assay; format: functional; how it was run: as §1
[20] = tested on: Escherichia coli; assay: Potentiation of levofloxacin-induced antibacterial activity Escherichia coli transformed with plasmid carrying MG1655 deltaBC/pABM MIC by p-iodonitrotetrazolium chloride colorimetric assay; format: functional
[21] = tested on: Escherichia coli; assay: Potentiation of piperacillin-induced antibacterial activity Escherichia coli AG102 overexpressing AcrAB-TolC assessed as piperacillin MIC by p-iodonitrotetrazolium chloride colorimetric assay; format: functional; how it was run: as §1
[22] = tested on: Escherichia coli; assay: Potentiation of piperacillin-induced antibacterial activity Escherichia coli transformed with plasmid carrying MG1655 deltaBC/pABM by p-iodonitrotetrazolium chloride colorimetric assay; format: functional, organism-based; how it was run: as §1
[23] = tested on: Escherichia coli; assay: Antibacterial activity against Escherichia coli transformed with plasmid carrying MG1655 deltaBC/pXYM by p-iodonitrotetrazolium chloride colorimetric assay; format: functional
How it was run: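 Two-fold broth microdilution in Mueller-Hinton broth, read by p-iodonitrotetrazolium chloride colorimetric assay. MIC is the lowest concentration giving no visible growth. MG1655 ΔacrB ΔtolC strains carrying pABM or pXYM were always cultured with 100 μg/mL ampicillin and 1 mM IPTG. Medium, inoculum and 1% DMSO (final) served as negative control.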

[24] = tested on: Escherichia coli K-12; assay: Inhibition of AcrAB-TolC pump in Escherichia coli K-12 AG100 assessed as inhibition of H33342 accumulation at 1 ug/ml after 60 mins by accumulation assay
How it was run: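 AG100 (wild-type K-12) or AG100A (ΔacrAB) grown in Luria broth at 37 °C and 200 rpm to OD600 1.0, PBS-washed, diluted to OD600 0.3. Cells given 2.5 μM H33342 with 22 mM glucose at 37 °C for ~30 min until stable, then compound (0.06–64 μg/mL) added. Fluorescence (Ex 350/Em 460) read for 60 min, background subtracted. Final 4 time points averaged; one-way ANOVA/Dunnett vs Hoechst-only; n = 8.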

[25] = tested on: Escherichia coli; assay: Potentiation of tetracycline-induced antibacterial activity Escherichia coli transformed with plasmid carrying MG1655 deltaBC/pXYM by p-iodonitrotetrazolium chloride colorimetric assay; format: functional
[26] = tested on: Escherichia coli; assay: Effect on intracellular H33342 accumulation in Escherichia coli AG100A delta acrAB mutant at 0.06 ug/ml after 60 mins by accumulation assay; format: functional; how it was run: as §2
[27] = tested on: Escherichia coli; assay: Effect on intracellular H33342 accumulation in Escherichia coli AG100A delta acrAB mutant at 0.25 ug/ml after 60 mins by accumulation assay; format: functional
How it was run: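 Cells grown in Luria broth at 37 °C, 200 rpm to OD600 1.0, washed twice in PBS and diluted in glucose-free PBS to OD600 0.3. Cells were given 2.5 μM H33342 with 22 mM glucose at 37 °C for ~30 min until stable, then compound added (0.06–64 μg/mL). Fluorescence (Ex 350/Em 460 nm) was read for 60 min, background subtracted, and the final 4 min averaged (n = 8).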

## O=C1NC(=O)C(Br)=C1Br
[1]
  MIC: 128 µg/mL
[2]
  fractional inhibitory concentration index (FICI): 0.19
[3]
  fractional inhibitory concentration index (FICI): 0.75
[4]
  MIC: 2 µg/mL
[5]
  MIC: 64 µg/mL
[6]
  fractional inhibitory concentration index (FICI): 0.5
[7]
  MIC: 64 µg/mL
[8]
  fractional inhibitory concentration index (FICI): 0.19
[9]
  RFU: 1070
[10]
  MIC: 32 µg/mL
[11]
  MIC: 64 µg/mL
[12]
  MIC: 128 µg/mL
[13]
  MIC: 8 µg/mL
[14]
  fractional inhibitory concentration index (FICI): 0.27
[15]
  MIC: 2 µg/mL
[16]
  fractional inhibitory concentration index (FICI): 0.19
[17]
  fractional inhibitory concentration index (FICI): 0.19
[18]
  MIC: 32 µg/mL
[19]
  MIC: 32 µg/mL
[20]
  fractional inhibitory concentration index (FICI): 0.75
[21]
  MIC: 32 µg/mL
[22]
  fractional inhibitory concentration index (FICI): inactive
[23]
  MIC: 128 µg/mL (≈ 502 µM)
[24]
  RFU: 1010
[25]
  fractional inhibitory concentration index (FICI): 0.58
[26]
  RFU: 1020
[27]
  RFU: 1000
